From ChEMBL document CHEMBL1153772 (J Nat Prod, 2009)
Converted amounts (≈) assume the structure as drawn.

Assays:
MDA-MB-435 = assay: Cytotoxicity against human MDA-MB-435 cells assessed cell growth; type: functional
[1] = Metabolic satbility in mouse liver microsomes assessed as compound remaining at 1 uM after 60 min in the absence of NADPH; type: ADME, Microsome; conditions: read-out: Stability
HCT-116 = assay: Cytotoxicity against human HCT116 cells assessed cell growth; type: functional
BXPC-3 = assay: Cytotoxicity against human BxPC3 cells; type: functional, cell-based
Outline: (§1)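 IC50 value derived from at least three separate assay runs per sample.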

NCI-H23 = assay: Cytotoxicity against human NCI-H23 cells assessed cell growth; type: functional
NCI-H522 = assay: Cytotoxicity against human NCI-H522 cells assessed cell growth; type: functional
OVCAR-3 = assay: Cytotoxicity against human OVCAR-3 cells assessed cell growth; type: functional
[2] = Metabolic stability in mouse liver microsomes assessed as compound metabolized at 1 uM in the presence of NADPH; type: ADME, Microsome; conditions: read-out: Activity
MCF7 = assay: Cytotoxicity against human MCF7 cells assessed cell growth; type: functional
Malme-3M = assay: Cytotoxicity against human MALME-3M cells assessed cell growth; type: functional
NCI-H226 = assay: Cytotoxicity against human NCI-H226 cells assessed cell growth; type: functional
COLO 205 = assay: Cytotoxicity against human COLO205 cells assessed cell growth; type: functional
PANC-1 = assay: Cytotoxicity against human PANC1 cells; type: functional, cell-based; outline: as §1
NCI/ADR-RES = assay: Cytotoxicity against human NCI/ADR-RES cells assessed cell growth; type: functional
T47D = assay: Cytotoxicity against human T47D cells assessed cell growth; type: functional
[3] = Protein binding in mouse plasma at 10 uM; type: ADME, cell-free; conditions: read-out: PPB (converted)
SR = assay: Cytotoxicity against human SR cells assessed cell growth; type: functional
MDA-MB-231 = assay: Cytotoxicity against human MDA-MB-231 cells assessed cell growth; type: functional
DU-145 = assay: Cytotoxicity against human DU145 cells assessed cell growth; type: functional
Homo sapiens [4] = organism: Homo sapiens; assay: Stability in human plasma assessed as compound remaining at 40 uM after 3 hrs in presence of PBS and inorganic phosphate buffer
Homo sapiens [5] = organism: Homo sapiens; assay: Stability in human plasma in presence of PBS at 40 uM after 3 hrs
[6] = Permeability at 50 uM at pH 6.2 by PAMPA
SF-295 = assay: Cytotoxicity against human SF295 cells assessed cell growth; type: functional
Homo sapiens [7] = organism: Homo sapiens; assay: Unbound fraction in human plasma at 1 uM
[8] = Stability in mouse plasma assessed as compound remaining at 40 uM after 3 hrs in presence of PBS and inorganic phosphate buffer; type: ADME, cell-free; conditions: read-out: Activity
[9] = Cytotoxicity against human Hs 578T cells assessed cell growth; type: functional
UO-31 = assay: Cytotoxicity against human UO31 cells assessed cell growth; type: functional
ACHN = assay: Cytotoxicity against human ACHN cells assessed cell growth; type: functional
A498 = assay: Cytotoxicity against human A498 cells assessed cell growth; type: functional
A549 = assay: Cytotoxicity against human A549 cells; type: functional, cell-based; outline: as §1
SN12C = assay: Cytotoxicity against human SN12C cells assessed cell growth; type: functional
Candida albicans = assay: Antifungal activity against Candida albicans 44506 after 24 hrs by broth dilution assay; type: functional; conditions: Candida albicans, 44506, 24 h
Outline: (§2)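 Broth microdilution in microtiter format at a seeding density of 10^3/mL. C. albicans was grown in Sabouraud dextrose broth; S. aureus and P. aeruginosa in cation-supplemented Mueller-Hinton broth. Incubated at 37°C, with growth scored after 24 h. MIC taken as the lowest concentration giving complete growth inhibition.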

NCI-H460 = assay: Cytotoxicity against human NCI-H460 cells assessed cell growth; type: functional
Pseudomonas aeruginosa = assay: […] activity against […] aeruginosa 27853 after 24 hrs by broth dilution assay; type: functional; conditions: Pseudomonas aeruginosa, 27853, 24 h; outline: as §2
Homo sapiens [10] = organism: Homo sapiens; assay: Protein binding in human plasma at 1 uM; conditions: read-out: PPB (converted)
U-251 = assay: Cytotoxicity against human U251 cells assessed cell growth; type: functional
Homo sapiens [11] = organism: Homo sapiens; assay: Protein binding in human plasma at 10 uM; conditions: read-out: PPB (converted)
M14 = assay: Cytotoxicity against human M14 cells assessed cell growth; type: functional
HOP-92 = assay: Cytotoxicity against human HOP92 cells assessed cell growth; type: functional
[12] = Metabolic satbility in human liver microsomes assessed as compound remaining at 1 uM after 60 min in the absence of NADPH; type: ADME, Microsome; conditions: read-out: Stability
MDA-MB-468 = assay: Cytotoxicity against human MDA-MB-468 cells assessed cell growth; type: functional
[13] = Protein binding in mouse plasma at 1 uM; type: ADME, cell-free; conditions: read-out: PPB (converted)
SF-539 = assay: Cytotoxicity against human SF539 cells assessed cell growth; type: functional
[14] = Unbound fraction in mouse plasma at 10 uM; type: ADME, cell-free
[15] = Stability in PBS at 40 uM after 3 hrs; type: physicochemical; conditions: read-out: Stability

## CC(=O)N(C)CCc1cc(Br)c(OCCCNc2ncn(C)c3ncnc2-3)c(Br)c1 [APHROCALLISTIN]
MDA-MB-435
  Activity: 62.57%
[1]
  remaining at 1 h, 1 µM: 103%
HCT-116
  Activity: 28.57%
BXPC-3
  IC50: 70.9 µM
NCI-H23
  Activity: 42.18%
NCI-H522
  Activity: 36.6%
OVCAR-3
  Activity: 87.3%
[2]
  metabolised at 1 µM: 98.6%
MCF7
  Activity: 39.83%
Malme-3M
  Activity: 76.4%
NCI-H226
  Activity: 44.72%
COLO 205
  Activity: 104.32%
PANC-1
  IC50: 22.8 µM
NCI/ADR-RES
  Activity: 72.89%
T47D
  Activity: 26.91%
[3]
  fraction unbound at 10 µM: 0.309
SR
  Activity: 10.72%
MDA-MB-231
  Activity: 74.94%
DU-145
  Activity: 102.31%
Homo sapiens [4]
  remaining at 3 h, 40 µM: 76.6%
Homo sapiens [5]
  remaining at 3 h, 40 µM: 103%
[6]
  Papp at 50 µM: 201 ×10⁻⁶ cm/s
SF-295
  Activity: 50.01%
Homo sapiens [7]
  fraction unbound at 1 µM: 0.044
[8]
  remaining at 3 h, 40 µM: 79.6%
[9]
  Activity: 52.48%
UO-31
  Activity: 79.45%
ACHN
  Activity: 69.23%
A498
  Activity: 71.71%
A549
  IC50: 15.9 µM
SN12C
  Activity: 92.68%
Candida albicans
  MIC: 250 µg/mL (≈ 463 µM)
NCI-H460
  Activity: 60.08%
Pseudomonas aeruginosa
  MIC: > 500 µg/mL
Homo sapiens [10]
  fraction unbound at 1 µM: 0.044
U-251
  Activity: 79.39%
Homo sapiens [11]
  fraction unbound at 10 µM: 0.103
M14
  Activity: 73.49%
HOP-92
  Activity: 75.25%
[12]
  remaining at 1 h, 1 µM: 118%
MDA-MB-468
  Activity: 25.48%
[13]
  fraction unbound at 1 µM: 0.15
SF-539
  Activity: 80.09%
[14]
  fraction unbound at 10 µM: 0.309
[15]
  remaining at 3 h, 40 µM: 99.7%
